High-throughput results from PubChem BioAssay.
KCNQ1 block: inhibitors of human KCNQ1 channel, primary screen, cell-based, thallium flux, high-throughput | Potassium voltage-gated channel subfamily KQT member 1 (Homo sapiens), P51787 | 310,000 tested, 1.3% active | CHO-K1 KCNQ1, FluxOR thallium flux fluorescence; hits give high values | B-score at 10 µM | AID 2642, 2010;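 active = compounds whose thallium flux B-score, printed positive for inhibition, exceeds three library SD while starting fluorescence stays within three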;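 also: channel opened by potassium depolarization with thallium stimulus after 20 min compound exposure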
Kir21 inh: inhibitors of mouse Kir2.1 inward-rectifier potassium channel | Inward rectifier potassium channel 2 (Mus musculus), P35561 | HEK293-Kir2.1, FluxOR thallium flux fluorescence; hits give low values | B-score at 10 µM | 310,000 tested, 0.85% active | AID 1672, 2009;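 active = fluorescence ratio B-score at or below minus 3 SD of library scores, with starting-brightness B-score within 2 SD, cut at about -4.2 in these data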;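 also: channel flux triggered by added potassium and thallium sulfate stimulus; B-score of peak minus minimum fluorescence over baseline after thallium stimulus; more negative B-score means stronger Kir2.1 block with less thallium influx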
hERG protect: hERG rescue from dofetilide block, primary screen, cell-based, CHO-hERG, FluxOR thallium flux, dofetilide IC70; AID 1511, 2009; 310,000 tested, 0.51% active; activation (rescue from dofetilide block), less the hit threshold, % at 10 µM; Voltage-gated inwardly rectifying potassium channel KCNH2 (Homo sapiens), Q12809; dofetilide IC70 present;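 active = activation above the mean of controls blocked by dofetilide plus 5 SD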;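 also: thallium influx through hERG after potassium depolarization seen as dye fluorescence rise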
KCNK3 inh: human KCNK3 channel inhibitors, primary screen, CHO cells, FluxOR thallium flux, B-score | AID 602410, 2012 | Potassium channel subfamily K member 3 (Homo sapiens), O14649 | 340,000 tested, 0.84% active | FluxOR fluorescence; hits give low values | B-score at 10 µM;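 active = B-score under library mean minus 4 SD, starting fluorescence ratio at most library mean plus 5 SD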;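 also: more negative B-score means stronger inhibition of thallium flux through KCNK3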
KCNQ1 act: potentiators or activators of KCNQ1 channel, primary screen, cell-based, thallium flux, high-throughput; Potassium voltage-gated channel subfamily KQT member 1 (Homo sapiens), P51787; CHO-K1 KCNQ1, thallium flux FluxOR fluorescence; hits give high values; B-score at 10 µM; 310,000 tested, 0.35% active;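 active = fluorescence ratio B-score, a plate-corrected score, at least three library SD, with initial intensity B-score within 5 SD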
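Doses: Single concentration per compound, DMSO matched to controls | Test system: KCNQ1-transfected CHO-K1 cells | Timing: 90 min dye loading and 20 min compound exposure, both at room temperature | Measured by: Kinetic FluxOR thallium fluorescence, 10-s 1-Hz baseline, 110-s post-stimulus read | Medium: Assay buffer with matched DMSO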
KCNK9 block: KCNK9 potassium channel inhibitors, primary screen, HEK293 cells, thallium flux. B-score at 10 µM. AID 488922, 2010. Potassium channel subfamily K member 9 (Homo sapiens), Q9NPC2. FluxOR thallium flux fluorescence; hits give low values. 310,000 tested, 1.2% active;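 active = ratio B-score over 3 SD below the library mean, with starting fluorescence within 5 SD of its mean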;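 also: negative B-score means less thallium flux so channel inhibition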
KCNQ1 block val: KCNQ1 potassium channel inhibitors, confirmation, cell-based, Tl flux, duplicate. KCNQ1 cell line, FluxOR thallium flux fluorescence. inhibition, % at 10 µM. shares compounds with KCNQ1 block. 1,600 tested, 93% active;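 active = primary screen active, with duplicate mean exceeding buffer control mean plus 3 SD of buffer wells, cut at about 28% in these data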
CHO Tl flux: thallium flux effects in parental CHO cells, counter-screen for KCNQ1 inhibitor project, cell-based, Tl flux. parental CHO-K1, FluxOR thallium flux fluorescence ratio; hits give low values; zero means no signal rise above baseline. fluorescence ratio (Tl flux) at 10 µM. shares compounds with KCNQ1 block. 1,600 tested, 21% active. AID 588366, 2011;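 active = mean of duplicate thallium-flux fluorescence ratios in parental host cells more than 5 SD below the buffer control mean, cut at about 0.38 in these data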;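 also: ratio is peak minus minimum fluorescence divided by baseline fluorescence; actives read low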
KCNQ1 APC inh: KCNQ1 channel inhibitors, confirmation, orthogonal assay, cell-based, automated electrophysiology | shares compounds with KCNQ1 block | KCNQ1-CHO cells, automated patch clamp current | calls only at 10 µM | 490 tested, 20% active;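 active = KCNQ1 current drop exceeding 3 SD of negative control wells, seen in both duplicate runs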;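 also: steady state current during a 2 s step from -80 to +40 mV; negative values mean current inhibition and positive values mean potentiation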
KCNQ2 spec: KCNQ2 channel inhibition, selectivity assay for KCNQ1 inhibitor project, cell-based. 1,600 tested, 71% active. inhibition, % at 10 µM. KCNQ2 cells, FluxOR thallium flux fluorescence. shares compounds with KCNQ1 block;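 active = mean percent inhibition of the KCNQ2 thallium signal more than 5 SD above the buffer-only control wells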;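 also: KCNQ2 expressed in CHO cells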
KCNQ1 KCNE1 spec: KCNQ1/KCNE1 channel inhibition, selectivity assay for KCNQ1 inhibitor project, CHO-K1 cells, thallium flux, FluxOR; shares compounds with KCNQ1 block; FluxOR thallium flux fluorescence; inhibition, % at 10 µM; 1,600 tested, 77% active;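 active = mean percent inhibition of duplicate wells above the buffer-only control mean plus 3 SD of those controls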
Target sequence (P51787 whole entry, looked up): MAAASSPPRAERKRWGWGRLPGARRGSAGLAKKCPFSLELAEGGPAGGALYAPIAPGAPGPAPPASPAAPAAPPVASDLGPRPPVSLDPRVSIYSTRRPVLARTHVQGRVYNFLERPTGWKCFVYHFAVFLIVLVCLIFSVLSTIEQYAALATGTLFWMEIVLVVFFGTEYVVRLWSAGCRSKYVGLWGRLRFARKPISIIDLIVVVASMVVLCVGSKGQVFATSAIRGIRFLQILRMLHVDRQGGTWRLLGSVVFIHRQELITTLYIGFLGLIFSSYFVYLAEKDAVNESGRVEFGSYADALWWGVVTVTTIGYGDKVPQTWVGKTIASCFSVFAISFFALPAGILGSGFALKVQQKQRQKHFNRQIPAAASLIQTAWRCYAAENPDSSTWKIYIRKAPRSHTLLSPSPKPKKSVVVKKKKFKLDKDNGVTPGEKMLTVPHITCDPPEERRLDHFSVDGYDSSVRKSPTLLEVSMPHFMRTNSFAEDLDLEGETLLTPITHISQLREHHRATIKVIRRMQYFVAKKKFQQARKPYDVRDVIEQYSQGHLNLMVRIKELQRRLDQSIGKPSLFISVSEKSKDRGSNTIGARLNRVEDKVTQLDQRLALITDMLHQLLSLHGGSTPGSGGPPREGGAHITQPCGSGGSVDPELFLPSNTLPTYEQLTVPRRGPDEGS
KCNK9 inh conf: KCNK9 potassium channel inhibitors, confirmation, HEK293 cells, thallium flux, duplicate; inhibition, % at 10 µM; FluxOR thallium flux fluorescence; shares compounds with KCNK9 block; 4,900 tested, 43% active;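 active = thallium signal inhibited by more than 5 SD of the compound-free buffer control wells, on both duplicate plates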
Kir2-1 spec: mouse Kir2.1 channel inhibition, confirmation, selectivity assay for KCNK9 modulator project, cell-based, HEK293, thallium flux; shares compounds with KCNK9 block; inhibition, % at 10 µM; 4,900 tested, 4% active; Kir2.1 cells, FluxOR thallium flux fluorescence;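 active = thallium signal drop more than 5 SD beyond the mean of the no-compound control wells, seen in both duplicate plates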;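 also: signal is fluorescence rise after thallium addition divided by baseline fluorescence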
KCNK9 uninduced: thallium flux in non-induced HEK293 cells, confirmation, counter-screen for KCNK9 inhibitor project, cell-based, second counter screen, non-induced KCNK9-HEK293. shares compounds with KCNK9 block. FluxOR thallium flux. inhibition, % at 10 µM. 4,900 tested, 40% active. AID 492997, 2010;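 active = thallium signal drop beyond 5 SD of the untreated control mean, on both duplicate plates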
Hits are given with their value; 0 = inactive; - = no result given; + = active, no number. Compounds with a hit are over-represented: about 3.7% of the library has one in this group of screens.

SMILES | KCNQ1 block | Kir21 inh | hERG protect | KCNK3 inh | KCNQ1 act | KCNK9 block | KCNQ1 block val | CHO Tl flux | KCNQ2 spec | KCNQ1 KCNE1 spec | KCNK9 inh conf | Kir2-1 spec | KCNK9 uninduced | others
CCN(CC1CCCO1)C(=O)CCc1nnc(CCc2ccccc2OC)o1 (stereo not drawn) | 0 | 0 | 0 | 0 | 0 | 0 | - | - | - | - | - | - | -
CC(C)Oc1cccc(C(=O)C2CCCN(Cc3cccn3-c3ccccn3)C2)c1 (stereo not drawn) | 8 | 0 | 0 | 0 | 0 | 0 | 51.5 | 0 | 76.3% | 0 | 0 | 0 | 0
O=C(NCC1(c2ccccc2)CCCC1)c1cccc(Br)c1 | 6 | 0 | 0 | 0 | 0 | 0 | 106 | 0 | 112% | 147% | - | - | - | KCNQ1 APC inh=+
CCC1=NN2C(=N)/C(=C\c3cccn3-c3cccc(Cl)c3)C(=O)N=C2S1 | 0 | 0 | 0 | 0 | 0 | 0 | - | - | - | - | 0 | 0 | 0
CCc1cccc(OCC(=O)Nc2ccc(C)c(S(=O)(=O)N3CCCCCC3)c2)c1 | 10 | 0 | 0 | 0 | 0 | 0 | 121.5 | 0 | 116.3% | 106.5% | 0 | 0 | 33.0% | KCNQ1 APC inh=0
Cc1ccc(C(=O)OCc2ccc3c(c2)OCO3)cc1S(=O)(=O)N1CCCCC1 | 7 | 0 | 0 | 0 | 0 | -13.1 | 74.5 | 0 | 84.7% | 77.5% | 41.0% | 0 | 36.5%
COc1ccc(C(=O)C2CCCN(C(=O)c3ccc4cc[nH]c4c3)C2)c(C)c1 (stereo not drawn) | 0 | 0 | 0 | 0 | 0 | 0 | - | - | - | - | 0 | 0 | 0
O=C1c2[nH]nc(-c3ccccc3O)c2C(c2ccccc2F)N1Cc1ccco1 (stereo not drawn) | 9 | 0 | 0 | -9.12 | 0 | -14.8 | 126.5 | 0 | 77.7% | 116.0% | 73.0% | 0 | 33.0%
CCN(CC)C(=O)Cn1cc(S(=O)(=O)CC(=O)Nc2ccc(C(N)=O)cc2)c2ccccc21 | 0 | 0 | 0 | 0 | 0 | 0 | - | - | - | - | - | - | -
CCOc1ncccc1C(=O)OCC(=O)Nc1cc(S(=O)(=O)N2CCOCC2)ccc1C | 0 | 0 | 0 | 0 | 0 | 0 | - | - | - | - | - | - | -
O=C(/C=C/c1ccc(OC2CSC2)cc1)c1ccccc1 | 0 | 0 | 0 | 0 | 0 | -16.1 | - | - | - | - | 42.5% | 0 | 27.5%
Cn1ncc(Cl)c1C(=O)N1CCN(c2ccc(Cl)c(Cl)c2)CC1 | 12 | 0 | 0 | 0 | 0 | -10 | 120 | 0 | 98% | 87% | 42% | 0 | 26% | KCNQ1 APC inh=0
CC(=O)OCC1=C(C(=O)O)N2C(=O)C(NC(=O)CCn3nc(C(F)(F)F)c(Br)c3C3CC3)C2SC1 (stereo not drawn) | 0 | 0 | 0 | 0 | 0 | 0 | - | - | - | - | - | - | -
CC(NC(=O)C12CC3CC(C)(CC(C)(C3)C1)C2)c1ccncc1 (stereo not drawn) | 0 | 0 | 0 | 0 | 0 | 0 | - | - | - | - | - | - | -
CC(C)(C)c1ccc(-c2nc3[nH]c(=O)cc(NC(=O)c4ccco4)n3n2)cc1 | 0 | 0 | 0 | 0 | 0 | 0 | - | - | - | - | - | - | -
CN(C)c1cccc(C(=O)OCC(=O)N2CCc3ccccc3C2)c1 | 0 | 0 | 0 | 0 | 0 | 0 | - | - | - | - | 0 | 0 | 0
COc1ccccc1-c1cnn2c(NCCc3ccccc3)cc(C)nc12 | 7 | 0 | 0 | 0 | 0 | 0 | 66 | 0 | 75% | 119% | - | - | -
CCOC(=O)c1nnn(-c2nonc2-n2cccc2)c1CCl | 0 | 0 | 0 | 0 | 0 | 0 | - | - | - | - | - | - | -
CCOc1ccc(N(CC(=O)NC2CC3CCC2C3)S(=O)(=O)c2ccc(C)cc2)cc1 (stereo not drawn) | 8 | 0 | 0 | 0 | 0 | 0 | 100 | 0 | 94% | 100% | - | - | - | KCNQ1 APC inh=+
N#Cc1c(NC(=O)Cn2c(=O)oc3ccccc32)oc(-c2ccccc2)c1-c1ccccc1 | 12 | 0 | 0 | 0 | 0 | -8.2 | 63.5 | 0 | 0 | 0 | 0 | 0 | 0
COc1ccc(C(=O)NC(=S)Nc2ccc(CN3CCOCC3)cc2)cc1Br | 0 | 0 | 0 | 0 | 0 | 0 | - | - | - | - | 0 | 0 | 0
Cc1nn(CCc2nn[nH]n2)c2nc(-c3ccc(Br)cc3)cc(C(F)(F)F)c12 | 8 | 0 | 0 | 0 | 0 | 0 | 76.0 | 0.379 | 101.3% | 59.0% | 0 | 0 | 0
CCNS(=O)(=O)c1ccc(Br)c(C(=O)OC(C)C(=O)NCC2CCCCC2)c1 (stereo not drawn) | - | - | - | 0 | - | - | - | - | - | - | - | - | -
O=S(=O)(c1cccc2cccnc12)N1CCN(Cc2ccc3c(c2)OCO3)CC1 | 0 | 0 | 0 | 0 | 0 | 0 | - | - | - | - | 0 | 0 | 0
CSc1nc(-c2cccs2)c(C#N)c(=O)[nH]1 | 0 | 0 | 0 | 0 | 0 | 0 | - | - | - | - | - | - | -
CS(=O)(=O)c1cccc(C(=O)Nc2ccccc2Cc2ccccc2)c1 | 0 | 0 | 0 | 0 | 0 | 0 | - | - | - | - | - | - | -
COc1ccc([N+](=O)[O-])cc1NC(=O)Cc1noc2ccc(C)cc12 | 0 | 0 | 0 | 0 | 0 | 0 | - | - | - | - | - | - | -
O=C(c1ccc(Cl)c(Cl)c1)N(Cc1ccco1)c1ccc(O)cc1 | 7 | -4.27 | 0 | 0 | 0 | -11.3 | 84.0 | 0 | 106.3% | 117.5% | 39.5% | 31.5% | 41.5%
